Compound activity from PubChem BioAssay.
IDH1 mut inh = IDH1 R132H (human) inhibition. O75874. IDH1 R132H reductase, diaphorase/resazurin fluorescence, 60 min. inhibition, % at 10 µM. 0.18% of 70,000 active. AID 624101; in the data active = inhibition above about 34%; inconclusive = no clear call, values can overlap the other calls; inactive = below about 11%;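 also: 0% = DMSO and 100% = no enzyme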
Target sequence (O75874 whole entry R132H): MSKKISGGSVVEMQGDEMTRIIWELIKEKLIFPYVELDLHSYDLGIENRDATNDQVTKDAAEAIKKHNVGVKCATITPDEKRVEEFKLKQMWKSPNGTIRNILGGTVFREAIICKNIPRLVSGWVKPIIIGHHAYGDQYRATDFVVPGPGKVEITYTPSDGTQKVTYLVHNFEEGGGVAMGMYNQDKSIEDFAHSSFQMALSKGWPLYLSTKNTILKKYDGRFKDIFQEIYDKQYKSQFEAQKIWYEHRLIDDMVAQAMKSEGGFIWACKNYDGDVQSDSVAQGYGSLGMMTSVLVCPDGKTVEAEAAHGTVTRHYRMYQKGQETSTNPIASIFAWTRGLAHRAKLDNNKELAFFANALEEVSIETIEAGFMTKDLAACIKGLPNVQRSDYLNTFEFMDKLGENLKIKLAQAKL
GASC1 inh = blocks human GASC-1 (KDM4C) demethylase activity; Q9H3R0; GST-KDM4C 2-372, H3K9me3 peptide, LANCE TR-FRET; inhibition, % at 12.5 µM; 0.15% of 96,000 active; AID 720574;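 active = mean replicate inhibition above about 25%, with at least 55% of replicates also reaching it, limit read from the data, passing the limit was not always enough; inconclusive = only one of those two conditions met; inactive = neither condition met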
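System – N-terminal GST-fused human GASC-1 (KDM4C) fragment, residues 2-372 · Input – enzyme final amount 10 nM · Technique – LANCE TR-FRET, Eu antibody, ULight-streptavidin, EDTA, ex 340 nm, em 618/671 nm · Medium – HEPES buffer, pH 7.5, plus ascorbate · Incubation – enzyme reaction 30 min, then detection 60 min, both room temperature · Reagent – H3K9me3 peptide with Fe(II)/2OG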
T cruzi growth-1 = blocks T. cruzi growth in NIH3T3 culture. T. cruzi beta-gal in NIH3T3, GalScreen luminescence, 90 h. inhibition, % at 8.34 µM. 5.9% of 77,000 active. AID 624255;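 active = mean inhibition above about 93%, with at least 55% of replicates each passing it, limit read from the data, passing the limit was not always enough; inconclusive = only one of those two conditions holds; inactive = neither condition holds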
T cruzi growth-2 = blocks T. cruzi growth in NIH3T3 host cells; shares compounds with T cruzi growth-1; T. cruzi beta-gal in NIH3T3, GalScreen luminescence, 90 h; inhibition, % at 8.35 µM; 72% of 5,600 active;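 active = mean replicate inhibition above about 95% and at least 55% of replicates individually reaching it, limit read from the data; inconclusive = only one of the two criteria is met; inactive = neither criterion is met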
T cruzi growth-3 = inhibitors of T. cruzi proliferation; 21% of 5,600 active; inhibition, % at 2.09 µM; T. cruzi beta-gal in NIH3T3, GalScreen luminescence, 90 h; shares compounds with T cruzi growth-1;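 active = mean inhibition above about 95%, with at least 55% of replicates also reaching it, limit read from the data; inconclusive = meets just one of the two conditions; inactive = meets neither condition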;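 also: plate controls were neutral control median for no effect and positive control median for full effect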
NIH3T3 tox = NIH/3T3 (mouse) viability loss; shares compounds with T cruzi growth-1; NIH/3T3 viability, CellTiter-Glo ATP luminescence, 90 h; cytotoxicity (signal decrease), % at 8.35 µM; 14% of 5,600 active; AID 651742;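 active = mean signal decrease across replicates above about 35% based on untreated-well scatter, with enough replicates individually passing, limit read from the data; inconclusive = no rule stated though some were filed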;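 also: 0% = median of neutral control wells and 100% = median of positive control wells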
NIH3T3 tox 2 = kills mouse NIH/3T3 fibroblasts | shares compounds with T cruzi growth-1 | NIH/3T3 viability, CellTiter-Glo ATP luminescence, 90 h | inhibition, % at 24.9 µM | 56% of 5,600 active | AID 651744;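 active = mean loss of cell viability signal at or above a set limit, and enough replicates individually reaching it; inconclusive = meets only the mean limit or only the replicate share; inactive = meets neither condition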;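 also: 0% = median of neutral control wells and 100% = median of positive control wells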
* marks the source's active call; other numbers are inactive results; ? = inconclusive; . = no result given. Shown is part of a subset that was picked to be rich in hits.

SMILES	IDH1 mut inh	GASC1 inh	T cruzi growth-1	T cruzi growth-2	T cruzi growth-3	NIH3T3 tox	NIH3T3 tox 2
Cc1ccccc1-c1ccc([C@H]2[C@@H](CO)N3CCCCN(S(=O)(=O)c4ccc(F)cc4)C[C@H]23)cc1	.	-1.9	109.2*	98.3*	?	12.5	104.8*
COc1cccc(OC)c1/C=N/NC(=O)CCCCCC(=O)NO	0.4	.	.	.	.	.	.
C[C@@H]1CN([C@@H](C)CO)C(=O)c2cccc(NC(=O)Nc3ccc(C(F)(F)F)cc3)c2O[C@@H]1CN(C)Cc1ccc(Oc2ccccc2)cc1	.	.	123.9*	87.4	111.0*	59.5*	105.2*
C/C=C/c1ccccc1[C@H]1[C@@H](C#N)N(c2ncc(CC)s2)[C@@H]1CO	.	-0.6	.	.	.	.	.
Cc1ccc2oc(C(=O)Nc3sc4c(c3C(=O)NCc3ccco3)CCC4)c(C)c2c1	0.2	.	.	.	.	.	.
CCCNC(=O)C[C@@H]1C[C@H]2c3cc(NC(=O)CC4CC4)ccc3O[C@H]2[C@@H](CO)O1	0.1	-0.4	-16.7	.	.	.	.
Cc1cccc(S(=O)(=O)N2C[C@H]3[C@@H](c4ccccc42)[C@H](CO)N3CC2CCCC2)c1	.	1.8	?	111.6*	72.0	7.1	?
N#C[C@H]1[C@H](c2ccc(C#Cc3cccc(F)c3)cc2)[C@H](CO)N1C(=O)C1CCCC1	.	-0.1	104.7*	102.2*	76.7	10.5	95.3*
CC(C)CC#Cc1ccc2c(c1)O[C@@H](CN(C)C(=O)C1CC1)[C@H](C)CN([C@H](C)CO)S2(=O)=O	.	-1.9	84.8	.	.	.	.
N#Cc1sc2c(c1OC(=O)c1cccs1)c(=O)n(-c1ccccc1)c(=S)n2-c1ccccc1	1.2	.	.	.	.	.	.
COc1cccc(S(=O)(=O)N2CCCCN3[C@H](CO)[C@H](c4ccc(-c5ccncc5)cc4)[C@@H]3C2)c1	.	-1.1	113.0*	109.3*	103.6*	-26.6	9.9
CCC(Sc1nc(C)cc(C)n1)C(=O)Nc1ccc(-c2nc3ccc(C)cc3s2)cc1 (configuration not stated)	0.2	.	.	.	.	.	.
CCC(Sc1nnnn1C)C(=O)Nc1cccc([N+](=O)[O-])c1 (configuration not stated)	0.2	.	.	.	.	.	.
CCC1(C)Cc2c(sc3nc(SC)nc(SCC(=O)OC)c23)CO1 (configuration not stated)	0.3	.	.	.	.	.	.
N#C[C@H]1[C@@H](c2ccc(-c3ccccc3F)cc2)[C@@H](CO)N1C(=O)C1CC1	-0.1	-2.6	104.0*	106.7*	61.6	27.4	?
COc1ccc(NC(=O)CN(c2cc(Cl)cc(Cl)c2)S(C)(=O)=O)cc1Cl	-0.6	.	.	.	.	.	.
CCOC(=O)COc1cccc(-c2nc3ccccc3s2)c1	0.0	.	.	.	.	.	.
O=C(C[C@H]1CC[C@H]2[C@@H](COC[C@@H](O)CN2S(=O)(=O)c2cccc(Cl)c2)O1)Nc1ccccc1	.	0.1	15.1	.	.	.	.
Cc1noc(C)c1S(=O)(=O)Nc1ccc2c(c1)CC(=O)N([C@@H](C)CO)C[C@@H](C)[C@H](CN(C)Cc1ccc(Cl)c(Cl)c1)O2	1.2	-1.0	-43.5	.	.	.	.
NC(=O)COc1ccc(S(=O)(=O)N2CCOCC2)cc1	0.1	.	.	.	.	.	.
CCC(=O)NC[C@@H]1[C@@H](c2ccc(-c3cccc(F)c3)cc2)[C@H](CO)N1C(=O)CC	.	-0.7	91.7	.	.	.	.
C[C@H]1CN([C@@H](C)CO)S(=O)(=O)c2ccc(C#Cc3ccccc3)cc2O[C@@H]1CN(C)C(=O)Nc1ccc2c(c1)OCO2	-0.2	-1.4	130.8*	106.0*	75.5	19.5	12.6
CO[C@@H](CN(C)S(=O)(=O)c1ccc(C)cc1)[C@H](C)CN([C@H](C)CO)S(=O)(=O)c1cccc(Cl)c1	-1.1	-0.4	-170.6	.	.	.	.
C[C@H](CO)N1C[C@H](C)[C@@H](CN(C)Cc2ccc(-c3ccccc3)cc2)Oc2c(NC(=O)NC3CCCCC3)cccc2C1=O	.	.	104.6*	105.9*	88.7	-29.6	104.2*
O=C(C[C@@H]1CC[C@@H]2[C@H](COC[C@H](O)CN2S(=O)(=O)c2cccc(Cl)c2)O1)Nc1ccc(-c2ccccc2)cc1	.	-0.2	110.3*	93.2	111.3*	36.4*	75.4*
